Measured values as given in PubChem BioAssay AID489030 (Sanford-Burnham Center for Chemical Genomics, 2010).
The campaign covered roughly 330,000 compounds. About 2,400 (0.73%) were called active. The full list was thinned out, with actives kept by preference. Values without a mark were called inactive. How the source made its calls: active means inhibition of at least 40% at 20 µM; inactive means the rest.

The compounds below were run against Apoptotic protease-activating factor 1 (Homo sapiens) (UniProt O14727) (assay: blockers of Apaf-1-driven caspase-3 activation – biochemical, DEVD-Rh110 fluorescence, uHTS, primary screen (AID 489030;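 further: plate controls were DMSO wells for no effect and DEVD-CHO caspase inhibitor wells for full effect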)). Details: reconstituted apoptosome caspase-3 activity, at 20 µM, active compounds read high.
In short: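 Material: reconstituted apoptosome with Apaf-1, cytochrome c, caspase-9, procaspase-3, dATP; medium: pH 7.5 Hepes buffer with CHAPS, BSA, DTT; also added: cytochrome c and DEVD-Rh110 substrate; timing: 30 min plus 50 min, RT; signal: Rh110 fluorescence intensity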

Apoptotic protease-activating factor 1 (Homo sapiens), sequence (O14727 whole entry, looked up): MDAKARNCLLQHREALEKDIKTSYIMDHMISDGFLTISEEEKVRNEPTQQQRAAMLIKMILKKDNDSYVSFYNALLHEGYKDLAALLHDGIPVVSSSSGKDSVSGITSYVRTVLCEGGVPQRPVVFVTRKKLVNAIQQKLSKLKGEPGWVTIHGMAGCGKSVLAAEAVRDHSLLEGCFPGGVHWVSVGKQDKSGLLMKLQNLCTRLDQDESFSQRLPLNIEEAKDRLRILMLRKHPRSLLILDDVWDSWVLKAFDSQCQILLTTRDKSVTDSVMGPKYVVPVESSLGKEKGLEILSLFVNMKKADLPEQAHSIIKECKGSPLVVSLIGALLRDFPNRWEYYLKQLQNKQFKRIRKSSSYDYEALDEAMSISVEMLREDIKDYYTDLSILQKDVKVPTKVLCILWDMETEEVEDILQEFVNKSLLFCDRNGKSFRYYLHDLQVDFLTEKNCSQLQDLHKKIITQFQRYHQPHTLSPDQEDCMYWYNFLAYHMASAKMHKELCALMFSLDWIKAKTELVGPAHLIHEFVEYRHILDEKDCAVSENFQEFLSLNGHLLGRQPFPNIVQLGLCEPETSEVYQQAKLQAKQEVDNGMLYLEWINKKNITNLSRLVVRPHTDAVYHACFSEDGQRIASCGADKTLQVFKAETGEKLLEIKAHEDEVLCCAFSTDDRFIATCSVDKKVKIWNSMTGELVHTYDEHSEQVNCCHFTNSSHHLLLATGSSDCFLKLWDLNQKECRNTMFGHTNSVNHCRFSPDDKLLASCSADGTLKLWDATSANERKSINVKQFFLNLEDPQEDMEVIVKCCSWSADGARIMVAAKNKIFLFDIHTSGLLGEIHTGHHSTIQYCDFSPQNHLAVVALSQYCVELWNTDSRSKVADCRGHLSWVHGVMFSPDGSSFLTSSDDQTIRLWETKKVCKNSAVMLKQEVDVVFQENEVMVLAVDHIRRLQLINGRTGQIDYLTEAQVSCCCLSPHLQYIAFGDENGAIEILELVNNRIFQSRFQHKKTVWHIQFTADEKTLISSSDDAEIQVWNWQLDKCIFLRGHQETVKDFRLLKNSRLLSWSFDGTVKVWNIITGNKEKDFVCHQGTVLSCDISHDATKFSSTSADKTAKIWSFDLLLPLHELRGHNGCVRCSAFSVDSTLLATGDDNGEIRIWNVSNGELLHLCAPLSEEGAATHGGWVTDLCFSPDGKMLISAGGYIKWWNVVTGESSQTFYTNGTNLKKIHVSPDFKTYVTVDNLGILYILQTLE

| SMILES | inhibition |
| --- | --- |
| COC(=O)CN1C(=O)C2(C(C(=O)OC)=C(N)Oc3ccccc32)C2=C1CC(C)(C)CC2=O (stereo not given) | -21% |
| COc1cc(Cn2c(N)c(C(=O)NCc3ccco3)c3nc4ccccc4nc32)cc(OC)c1OC | 96.1% (active) |
| CC(Cc1ccccc1)NCCC(c1ccccc1)c1ccccc1 (stereo not given) | 41.5% (active) |
| CCCn1c(C(=O)c2ccccc2OC)nc2ccccc21 | 6.27% |
| CCCCn1c(=O)c(C(=O)Nc2ccccc2Cl)c(O)c2ccccc21 | -6.34% |
| O=C(Cc1ccc(Cl)cc1)NCCN1CCN(C(=O)Cc2ccc(Cl)cc2)CC1 | -6.49% |
| C=CCN1C(=O)NC(=O)/C(=C/c2ccc(OCC(=O)Nc3ccc(C)cc3)cc2)C1=O | 8.4% |
| CCCCCn1c(=O)c(C(=O)NCc2ccccc2)c(O)c2ccccc21 | -34.9% |
| CCc1nc2ccccc2c(=O)n1-c1cccc(OC)c1 | -11.3% |
| CC(C)c1c(CN(C)C(C)Cc2ccccc2)n(C)n(-c2ccccc2)c1=O (stereo not given) | 9.08% |
| CC/C(=N\NC(=O)c1ccccc1O)c1c(O)n(Cc2ccccc2)c(=O)[nH]c1=O | -8.27% |
| CCOC(=O)C(O)(c1ccc(NC(=O)c2ccco2)c(OC)c1)C(F)(F)F (stereo not given) | 5.81% |
| CCOc1ccc(CN(CCCl)CCCl)cc1C(=O)OC | -1.62% |
| CC(Cc1ccccc1)NC=O (stereo not given) | 5.78% |
| COC(=O)C1=C(c2ccc(F)cc2F)C[C@@H]2CC[C@H]1N2C(=O)NC1CC1 | 3.15% |
| CCCCCn1c(=O)c(C(=O)Nc2c(C)n(C)n(-c3ccccc3)c2=O)c(O)c2ccccc21 | 46.4% (active) |
| c1ccc2sc(N3CCNCC3)nc2c1 | -11.3% |
| CCCCCCCCCCCCn1ccc(=N)cc1 | 43.9% (active) |
| Cn1c(O)c(C=NCCN2CCNCC2)c(=O)n(C)c1=O | 6.24% |
| CNC(=O)N(C)c1nnc(C(C)(C)C)s1 | -10.6% |
| CCOC(=O)c1c(N)n(Cc2ccccc2)c2nc3ccccc3nc12 | 79.9% (active) |
| COC(=O)C1=C(c2c(C)noc2C)C[C@@H]2CC[C@H]1N2C(=O)NCc1ccc2c(c1)OCO2 | 1.57% |
| CC(=O)NC(=O)NC(C)Cc1ccccc1 (stereo not given) | -10.3% |
| CN(C)/C=C(\C=[N+](C)C)c1[nH]ncc1[N+](=O)[O-] | -1.23% |
| Cc1cccc(-n2c(O)c(/C=N/N3CCOCC3)c(=O)[nH]c2=S)c1 | 3.6% |
| COC(=O)C1=C(c2ccccc2)C[C@@H]2CC[C@H]1N2C(=O)NCc1ccco1 | 3.27% |
| CCOC(=O)c1c(N)n(CCN2CCOCC2)c2nc3ccccc3nc12 | -3.48% |
| CN(C)C(=O)Oc1ccc(NC(=O)N2CCOCC2)cc1 | -15% |
| CC(=C1C(=O)c2ccccc2C1=O)N1CCN(CCN=Cc2c(O)n(C)c(=O)n(C)c2=O)CC1 | 1.31% |
| CNCC(O)c1cc(F)c(OCc2ccccc2)c(OCc2ccccc2)c1F (stereo not given) | 45.9% (active) |
